Results from different studies.
Lines come from different studies, so protocols differ.
F2: Prothrombin (F2, Homo sapiens, UniProt P00734)
HDAC6: Protein deacetylase HDAC6 (HDAC6, Homo sapiens, UniProt Q9UBN7)
MEP1B: Meprin A subunit beta (MEP1B, Homo sapiens, UniProt Q16820)
KCNK9: Potassium channel subfamily K member 9 (KCNK9, Homo sapiens, UniProt Q9NPC2)
Dihydroorotate dehydrogenase, mitochondrial, putative: Dihydroorotate dehydrogenase, mitochondrial, putative (Plasmodium vivax, UniProt A5K1N1)
PDE4D: 3',5'-cyclic-AMP phosphodiesterase 4D (PDE4D, Homo sapiens, UniProt Q08499)
GRM7: Metabotropic glutamate receptor 7 (GRM7, Homo sapiens, UniProt Q14831)
CDK7 with cyclin H: Cyclin-dependent kinase 7, with cyclin H (CDK7, Homo sapiens, UniProt P50613)

COc1ccc2cc(/C=N/n3c(C)nc4ccc(Br)cc4c3=O)ccc2c1 — IC50 (F2; enzyme activity; inhibitor): 51900 nM
O=C(N[C@@H](Cc1c[nH]c2ccccc12)C(=O)O)c1ccc(Cl)cc1 — IC50 (Free fatty acid receptor 3 (FFAR3, Homo sapiens, UniProt O14843); calcium signal; antagonist): > 25100 nM
O=C(NO)c1ccc(Cn2c(C(F)(F)F)nc3ccccc32)cc1 — IC50 (HDAC6; enzyme activity; inhibitor): 10 nM
O=C(CCN(Cc1ccc(Cl)cc1F)Cc1ccc(Cl)c(O)c1F)NO — IC50 (MEP1B; enzyme activity; inhibitor): 274 nM
N#Cc1nc(NCc2cccc(-c3cn(S(=O)(=O)c4ccccc4)c4ccccc34)c2)c2ncn(CCCO)c2n1 — IC50 (Cathepsin B-like cysteine protease (Trypanosoma brucei, UniProt Q6R7Z5); enzyme activity; inhibitor): > 15000 nM
COC(=O)C1=C(C)NC(C)=C(C(=O)OCCN(C)Cc2ccccc2)C1c1cccc([N+](=O)[O-])c1 (stereo not drawn) — IC50 (KCNK9; ion flux; inhibitor): > 30000 nM
CC[C@@H](C(=O)Nc1ccc(C(N)=O)c(F)c1)n1cc(OC)c(-c2cc(Cl)ccc2-n2cc(C(F)(F)F)nn2)cc1=O — IC50 (F2; enzyme activity; inhibitor): 6600 nM
Cc1nc(NC2CCc3cc(Br)ccc3C2)c2c(C)noc2n1 (stereo not drawn) — IC50 (Dihydroorotate dehydrogenase, mitochondrial, putative; enzyme activity; inhibitor; absorbance): 150 nM
COc1cc(/C=C2\SC(=O)NC2=O)cc(F)c1OCCNc1nc2c(cnn2C2CCCC2)c(=O)[nH]1 — IC50 (PDE4D; enzyme activity; inhibitor): 765 nM
COCCOC(=O)C1=C(C)NC(C)=C(C(=O)OC(C)C)C1c1cccc([N+](=O)[O-])c1 (stereo not drawn) — IC50 (Potassium channel subfamily K member 18 (KCNK18, Homo sapiens, UniProt Q7Z418); ion flux; inhibitor): 17500 nM
COc1cc(/C=N/n2c(C)nc3ccc(Br)cc3c2=O)ccc1OCc1ccc(Cl)cc1 — IC50 (F2; enzyme activity; inhibitor): 44900 nM
COc1ccc2c(Oc3ccc4c(C(=O)Nc5ccccc5N)cccc4c3)ccnc2c1 — IC50 (Potassium/sodium hyperpolarization-activated cyclic nucleotide-gated channel 4 (HCN4, Homo sapiens, UniProt Q9Y3Q4); ion current; inhibitor): > 10000 nM
COc1ccc(-c2noc(-c3cc(Cl)ccc3-n3cncn3)n2)c(F)c1OC — IC50 (GRM7; calcium signal; antagonist): > 30000 nM
OCc1ccc2c(c1C#Cc1ccc(O)cc1)C(c1ccc(O)cc1)(c1ccc(O)cc1)c1cc(O)ccc1-2 — IC50 (PDE4D; enzyme activity; inhibitor): 267 nM
CC(C)(C)n1nc(-c2cnc3cc(OC4CC4)ccc3c2)c(C(N)=O)c1N — IC50 (Mitogen-activated protein kinase 1 (MAPK1, Homo sapiens, UniProt P28482); cell-free assay): > 10000 nM
CNCCCOc1cc2nc(N3CCCN(C)CC3)nc(NC3CCN(C)CC3)c2cc1OC — IC50 (Histone-lysine N-methyltransferase EHMT2 (EHMT2, Homo sapiens, UniProt Q96KQ7); enzyme activity; inhibitor): 45 nM
C=CC(=O)Nc1ccc(N2CCC[C@@H](Nc3ncc(Cl)c(-c4c[nH]c5ccccc45)n3)C2)cc1C — IC50 (CDK7 with cyclin H; enzyme activity; inhibitor; FRET): 197 nM
Cc1cn([C@H]2C[C@H](N=[N+]=[N-])[C@@H](CO)O2)c(=O)[nH]c1=O — IC50 (Gag-Pol polyprotein, reverse transcriptase (gag-pol, Human immunodeficiency virus type 1 group M subtype B, UniProt P04585); enzyme activity; inhibitor; ELISA): 12200 nM
Cc1nc2ccc(Cl)cc2c(=O)n1NC(=O)CCl — IC50 (F2; enzyme activity; inhibitor): 83900 nM
O=c1cc(-c2ccccc2)oc2c1ccc1ccccc12 — IC50 (CDK7 with cyclin H; enzyme activity; inhibitor; ADP detection): > 100000 nM
CN(C)CC#Cc1ccc2[nH]c3c(c2c1)-c1nc(N)ncc1CCC3 — IC50 (Cyclin-dependent kinase 7 (CDK7, Homo sapiens, UniProt P50613); enzyme activity; inhibitor; radiometric): > 10000 nM
CCOC(=O)C1=C(C)NC(C)=C(C(=O)OC)C1c1cccc([N+](=O)[O-])c1 (stereo not drawn) — IC50 (KCNK9; ion flux; inhibitor): > 30000 nM
O=C(CCN(Cc1ccncc1)Cc1ccc2c(c1)OCO2)NO — IC50 (MEP1B; enzyme activity; inhibitor): 8180 nM
NC(=O)c1cccc(-c2cccc(OC(=O)NC3CCCCC3)c2)c1 — IC50 (Liver carboxylesterase 1 (CES1, Homo sapiens, UniProt P23141); enzyme activity; inhibitor): 39 nM
CC(C)C[C@H](NC(=O)[C@H]1O[C@@H]1C(=O)O)C(=O)NCCCCN=C(N)N — IC50 (Calpain-1 catalytic subunit (CAPN1, Homo sapiens, UniProt P07384); enzyme activity; inhibitor): 30.9 nM
COc1c(C(=O)/C=C(\O)c2ccccc2)ccc2occc12 — IC50 (CDK7 with cyclin H; enzyme activity; inhibitor; ADP detection): > 100000 nM
COc1ccc(-c2noc(-c3cc(Cl)c(F)cc3-n3cncn3)n2)cc1OC — IC50 (GRM7; calcium signal; antagonist): > 30000 nM
Nc1ccc(-c2ccncc2)cc1NC(=O)N1CCCC1 — IC50 (HDAC6; enzyme activity; inhibitor): > 33300 nM
COc1cc(NCC(=O)Nn2c(C)nc3ccc(Cl)cc3c2=O)cc(OC)c1OC — IC50 (F2; enzyme activity; inhibitor): 63500 nM
Cc1nc(NC2CCc3cc(Cl)ccc3C2)c2c(C)noc2n1 (stereo not drawn) — IC50 (Dihydroorotate dehydrogenase, mitochondrial, putative; enzyme activity; inhibitor; absorbance): 58 nM
CCc1ccc(/C=N/n2c(C)nc3ccc(C)cc3c2=O)s1 — IC50 (F2; enzyme activity; inhibitor): 269000 nM
Cc1nc(Nc2ccc(C(F)(F)F)cc2)c2c(C(F)(F)F)noc2n1 — IC50 (Dihydroorotate dehydrogenase, mitochondrial, putative; enzyme activity; inhibitor; absorbance): 76 nM
C=CC(=O)Nc1ccc(N2CCC[C@@H](Nc3ncc(Cl)c(-c4c[nH]c5ccccc45)n3)C2)c(F)c1 — IC50 (CDK7 with cyclin H; enzyme activity; inhibitor; FRET): 318 nM
CN1CCN(c2ccc(Nc3ncc4cc(C#N)c(=O)n(C5CCCC5)c4n3)cc2)CC1 — IC50 (Dual specificity protein kinase TTK (TTK, Homo sapiens, UniProt P33981); enzyme activity; inhibitor): 66.8 nM
CCCON(Cc1ccc(C(=O)NO)cc1)C(=O)Nc1ccccc1 — IC50 (HDAC6; enzyme activity; inhibitor; fluorescence): 20 nM
CCCC[C@H](NC(=O)C1CN(C)C1)c1ncc(-c2cc3ccccc3nc2OC)[nH]1 — IC50 (HDAC6; enzyme activity; inhibitor): 1100 nM
O=C(CCN(Cc1ccc2c(c1)OCO2)Cc1ccc(Cl)cc1F)NO — IC50 (MEP1B; enzyme activity; inhibitor): 960 nM
CCOCc1nc(O)c(-c2nnc(Cc3ccc(Cl)cn3)o2)c(O)c1-c1c(OC)cccc1OC — IC50 (5-hydroxytryptamine receptor 1B (HTR1B, Homo sapiens, UniProt P28222); ligand displacement; radioligand): > 30000 nM
CC(C)n1c(/C=C/C(O)CC(O)CC(=O)O)c(-c2ccc(F)cc2)c2ccccc21 (stereo not drawn) — IC50 (3-hydroxy-3-methylglutaryl-coenzyme A reductase (HMGCR, Homo sapiens, UniProt P04035); enzyme activity; inhibitor; absorbance): 173 nM
COc1ccc(-c2nsc(NC(=O)[C@@H]3C[C@H]3C)c2C)cc1 — IC50 (GRM7; calcium signal; antagonist): > 12500 nM
Cc1nc2ccccc2n1Cc1c(F)c(F)c(C(=O)NO)c(F)c1F — IC50 (HDAC6; enzyme activity; inhibitor): 3500 nM
COc1ccc(C2=NN(C3CCCCCC3)C(=O)[C@@H]3CC=CC[C@H]23)cc1-c1ccc(C(N)=O)cc1 (relative stereo) — IC50 (PDE4D; enzyme activity; inhibitor): 126 nM
